Experimental data reported in ChEMBL document CHEMBL2016460, “Synthesis, biological evaluation, and molecular docking studies of 2,6-dinitro-4-(trifluoromethyl)phenoxysalicylaldoxime derivatives as novel antitubulin agents” (Bioorg Med Chem, 2012).

What was measured:
MCF7 [1] = test: Antiproliferative activity against human MCF7 cells after 48 hrs by MTT assay; type: functional, cell-based; settings: MCF7, 48 h
Procedure, shortened: (§1)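 Cells were seeded into 96-well plates in complete medium and preincubated 24 h at 37 °C, 5% CO2. Compounds at preset concentrations were added to six wells, with colchicine and CA-4 run alongside as references, and exposed for 48 h. MTT (2.5 mg mL^-1 in PBS) was added for 4 h, followed by SDS/isobutyl alcohol/HCl extraction overnight at 37 °C. OD was read at 570 nm, with three replicate wells per concentration.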

[2] = Inhibition of bovine tubulin polymerization after 20 mins by spectrophotometry; set-up: species or system Bos taurus
Procedure, shortened: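 Tubulin was preincubated in glutamate buffer at 30 °C and then cooled to 0 °C. GTP was added, samples were moved to 0 °C cuvettes and warmed to 30 °C, and assembly was followed turbidimetrically in a recording spectrophotometer. IC50 was taken as the concentration inhibiting the extent of assembly by 50% after 20 min.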

A549 = test: Antiproliferative activity against human A549 cells after 48 hrs by MTT assay; type: functional, cell-based; settings: A549, 48 h; procedure, shortened: as §1
HepG2 = test: Antiproliferative activity against human HepG2 cells after 48 hrs by MTT assay; type: functional, cell-based; settings: HepG2, 48 h; procedure, shortened: as §1
MCF7 [3] = test: Induction of apoptosis in human MCF7 cells assessed as early apoptotic cells at 0.01 uM incubated for 24 hrs by Annexin-V-FITC/PI staining based flow cytometry (reference value: 7.4 %); type: functional
MCF7 [4] = test: Induction of apoptosis in human MCF7 cells assessed as late apoptotic cells at 0.01 uM incubated for 24 hrs by Annexin-V-FITC/PI staining based flow cytometry (reference value: 3.17 %); type: functional
MCF7 [5] = test: Induction of apoptosis in human MCF7 cells assessed as late apoptotic cells at 0.25 uM incubated for 24 hrs by Annexin-V-FITC/PI staining based flow cytometry (reference value: 3.17 %); type: functional
MCF7 [6] = test: Induction of apoptosis in human MCF7 cells assessed as late apoptotic cells incubated for 24 hrs by Annexin-V-FITC/PI staining based flow cytometry; type: functional, cell-based
MCF7 [7] = test: Induction of apoptosis in human MCF7 cells assessed as early apoptotic cells at 0.05 uM incubated for 24 hrs by Annexin-V-FITC/PI staining based flow cytometry (reference value: 7.4 %); type: functional
MCF7 [8] = test: Induction of apoptosis in human MCF7 cells assessed as early apoptotic cells at 0.25 uM incubated for 24 hrs by Annexin-V-FITC/PI staining based flow cytometry (reference value: 7.4 %); type: functional
MCF7 [9] = test: Induction of apoptosis in human MCF7 cells assessed as late apoptotic cells at 0.05 uM incubated for 24 hrs by Annexin-V-FITC/PI staining based flow cytometry (reference value: 3.17 %); type: functional

IC50 (MCF7 [1])	IC50 [2]	IC50 (A549)	IC50 (HepG2)	Compound	Activity (MCF7 [3])	Activity (MCF7 [4])	Activity (MCF7 [5])	Activity (MCF7 [6])	Activity (MCF7 [7])	Activity (MCF7 [8])	Activity (MCF7 [9])
1.1 µM	6.92 µM	1.43 µM	1.17 µM	O=[N+]([O-])c1cc(C(F)(F)F)cc([N+](=O)[O-])c1Oc1ccccc1/C=N/OCc1ccccc1Cl							
2.84 µM	13.2 µM	3.43 µM	1.24 µM	O=[N+]([O-])c1cc(C(F)(F)F)cc([N+](=O)[O-])c1Oc1ccc(Br)cc1/C=N/OCc1ccccc1Cl							
1.14 µM	7.54 µM	3.44 µM	1.28 µM	O=[N+]([O-])c1cc(C(F)(F)F)cc([N+](=O)[O-])c1Oc1ccc(Cl)cc1/C=N\OCc1ccc(Cl)cc1Cl							
2.09 µM	15.7 µM	6.19 µM	1.05 µM	O=[N+]([O-])c1cc(C(F)(F)F)cc([N+](=O)[O-])c1Oc1c(Br)cc(Br)cc1/C=N/OCc1ccc(Cl)cc1Cl							
1.34 µM	7.06 µM	2.06 µM	1.07 µM	O=[N+]([O-])c1cc(C(F)(F)F)cc([N+](=O)[O-])c1Oc1ccc(Br)cc1/C=N\OCc1ccc(Cl)cc1Cl							
1.22 µM	30.9 µM	3.41 µM	1.79 µM	O=[N+]([O-])c1cc(C(F)(F)F)cc([N+](=O)[O-])c1Oc1ccc(Cl)cc1/C=N\OCc1ccccc1							
1.11 µM	7.07 µM	2.57 µM	1.02 µM	O=[N+]([O-])c1cc(C(F)(F)F)cc([N+](=O)[O-])c1Oc1ccc(Cl)cc1/C=N\OCc1ccccc1F							
0.8 µM	3.65 µM	1.23 µM	0.82 µM	O=[N+]([O-])c1cc(C(F)(F)F)cc([N+](=O)[O-])c1Oc1c(Cl)cc(Cl)cc1/C=N\OCc1ccccc1F							
0.7 µM	3.06 µM	0.86 µM	0.68 µM	O=[N+]([O-])c1cc(C(F)(F)F)cc([N+](=O)[O-])c1Oc1ccccc1/C=N\OCc1ccccc1F	17.32%	4.46%	9.65%	Dose-dependent effect	27.64%	34.51%	7.72%
2.32 µM	18.1 µM	4.12 µM	2.45 µM	O=[N+]([O-])c1cc(C(F)(F)F)cc([N+](=O)[O-])c1Oc1c(Br)cc(Br)cc1/C=N\OCc1ccccc1Cl							
1.83 µM	18 µM	2.15 µM	1.48 µM	O=[N+]([O-])c1cc(C(F)(F)F)cc([N+](=O)[O-])c1Oc1c(Br)cc(Br)cc1/C=N\OCc1ccccc1							
1.12 µM	6.9 µM	1.28 µM	0.89 µM	O=[N+]([O-])c1cc(C(F)(F)F)cc([N+](=O)[O-])c1Oc1ccc(Br)cc1/C=N\OCc1ccccc1F							
1.21 µM	9.02 µM	1.45 µM	1.12 µM	O=[N+]([O-])c1cc(C(F)(F)F)cc([N+](=O)[O-])c1Oc1c(Cl)cc(Cl)cc1/C=N\OCc1ccccc1							
1.33 µM	14 µM	1.47 µM	1.33 µM	O=[N+]([O-])c1cc(C(F)(F)F)cc([N+](=O)[O-])c1Oc1ccccc1/C=N\OCc1ccccc1							
0.94 µM	4.08 µM	1.61 µM	1.02 µM	O=[N+]([O-])c1cc(C(F)(F)F)cc([N+](=O)[O-])c1Oc1ccccc1/C=N/OCc1ccc(Cl)cc1Cl							
0.88 µM	4.53 µM	1.56 µM	1.1 µM	O=[N+]([O-])c1cc(C(F)(F)F)cc([N+](=O)[O-])c1Oc1c(Br)cc(Br)cc1/C=N\OCc1ccccc1F							
1.15 µM	15.4 µM	2.24 µM	1.18 µM	O=[N+]([O-])c1cc(C(F)(F)F)cc([N+](=O)[O-])c1Oc1ccc(Br)cc1/C=N\OCc1ccccc1							
3.95 µM	9.05 µM	5.03 µM	1.51 µM	O=[N+]([O-])c1cc(C(F)(F)F)cc([N+](=O)[O-])c1Oc1ccc(Cl)cc1/C=N\OCc1ccccc1Cl							
1.96 µM	16.1 µM	2.16 µM	1.12 µM	O=[N+]([O-])c1cc(C(F)(F)F)cc([N+](=O)[O-])c1Oc1c(Cl)cc(Cl)cc1/C=N/OCc1ccccc1Cl							
1.03 µM	6.18 µM	1.42 µM	0.94 µM	O=[N+]([O-])c1cc(C(F)(F)F)cc([N+](=O)[O-])c1Oc1c(Cl)cc(Cl)cc1/C=N/OCc1ccc(Cl)cc1Cl							

Compound	IC50 (MCF7 [1])	IC50 [2]	IC50 (A549)	IC50 (HepG2)	Activity (MCF7 [3])	Activity (MCF7 [4])	Activity (MCF7 [5])	Activity (MCF7 [6])	Activity (MCF7 [7])	Activity (MCF7 [8])	Activity (MCF7 [9])
COc1ccc(/C=C\c2cc(OC)c(OC)c(OC)c2)cc1O [COMBRETASTATIN A4]	0.41 µM	0.7 µM	0.09 µM	0.19 µM							
COc1cc2c(c(OC)c1OC)-c1ccc(OC)c(=O)cc1[C@@H](NC(C)=O)CC2 [COLCHICINE]	0.53 µM	1.72 µM	0.75 µM	0.23 µM							
